Source: PubChem
Sampled rows, rich in hits. Any-hit rate of the full collection: about 5.3%.
Mdm2 MdmX PPI = inhibitors of human Mdm2-MdmX association, primary screen, cell-based, luminescence, split luciferase, SaOS-2, uHTS; inhibition, % at 8 µM; hit rate 3% among 330,000; SaOS-2 split-luciferase Mdm2/MdmX complementation; AID 485346, 2010; Protein Mdm4 (Homo sapiens) + E3 ubiquitin-protein ligase Mdm2 (Homo sapiens), …;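 active = inhibition of at least 50% at 8 µM in the primary screen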
Target sequence (O15151 whole entry, looked up): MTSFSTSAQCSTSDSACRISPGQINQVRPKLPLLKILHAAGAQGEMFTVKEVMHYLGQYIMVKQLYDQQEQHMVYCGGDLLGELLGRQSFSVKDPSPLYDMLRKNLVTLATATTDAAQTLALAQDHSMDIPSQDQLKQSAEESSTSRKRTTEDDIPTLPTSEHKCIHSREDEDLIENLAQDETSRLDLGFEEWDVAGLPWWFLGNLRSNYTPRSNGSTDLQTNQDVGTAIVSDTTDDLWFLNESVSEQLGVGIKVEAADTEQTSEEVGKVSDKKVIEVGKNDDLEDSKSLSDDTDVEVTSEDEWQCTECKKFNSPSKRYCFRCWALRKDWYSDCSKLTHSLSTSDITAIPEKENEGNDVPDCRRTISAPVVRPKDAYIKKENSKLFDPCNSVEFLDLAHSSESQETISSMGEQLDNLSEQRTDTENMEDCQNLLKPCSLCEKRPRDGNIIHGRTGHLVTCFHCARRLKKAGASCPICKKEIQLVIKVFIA
Target sequence (Q00987 whole entry, looked up): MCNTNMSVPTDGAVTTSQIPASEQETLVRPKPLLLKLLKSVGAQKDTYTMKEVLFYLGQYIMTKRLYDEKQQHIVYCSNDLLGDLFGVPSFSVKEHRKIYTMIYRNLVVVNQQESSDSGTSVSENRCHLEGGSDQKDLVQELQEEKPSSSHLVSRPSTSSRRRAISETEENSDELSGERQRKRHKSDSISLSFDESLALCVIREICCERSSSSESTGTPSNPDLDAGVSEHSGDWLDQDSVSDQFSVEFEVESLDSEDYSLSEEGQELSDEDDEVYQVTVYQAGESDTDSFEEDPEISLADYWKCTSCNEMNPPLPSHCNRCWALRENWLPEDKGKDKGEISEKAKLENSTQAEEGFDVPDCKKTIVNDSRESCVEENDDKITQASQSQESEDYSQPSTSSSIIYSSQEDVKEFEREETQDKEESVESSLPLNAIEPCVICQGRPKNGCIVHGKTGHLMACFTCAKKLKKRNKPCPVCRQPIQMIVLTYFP
Beta cell apopt = inhibitors of cytokine-induced beta cell apoptosis, primary screen, luminescence | AID 435005, 2010 | hit rate 0.8% among 300,000 | INS-1E cytokine-induced death, ATP luminescence, 48 h; percent of positive-control rescue, neutral wells zero | protection from apoptosis, % (test concentration not listed);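 active = Every replicate reaches about 75%, or at least half do and their mean reaches it too, limit read from the data; inconclusive = At least half of replicates reach the limit but their mean does not; inactive = Under half of replicates reach the limit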;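 note: 0% = cytokine-treated negative control wells and 100% = positive control rescue; higher means more ATP so stronger rescue from cytokine killing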
NALP3 yeast inh = NALP3 inflammasome inhibitors in reconstituted yeast, primary screen, luminescence, uHTS | Yeast reconstituted NLRP3/ASC/caspase-1, beta-gal luminescence, 24 h | inhibition, % at 10 µM | hit rate 0.39% among 330,000;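 active = inhibition of 50% or more; inactive = inhibition below 50%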;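 note: plate controls were induced DMSO wells for no effect and uninduced yeast grown without galactose for full effect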
T cruzi inh = inhibitors of intracellular T. cruzi growth, primary screen, luminescence, NIH3T3 host cells. T. cruzi beta-gal in NIH3T3, 90 h. inhibition, % (concentration not given with the values). hit rate 1.4% among 300,000;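 active = mean inhibition across valid replicates above about 55%, limit read from the data; inconclusive = mean below that limit but half or more replicates reach it; inactive = mean below it, under half of replicates reach it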;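 note: signal also drops with host cell toxicity which is not excluded here; 0% = plate median of DMSO wells and 100% = zero luminescence signal; higher percent means less beta-gal luminescence so fewer parasites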
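System – NIH/3T3 host cells with β-galactosidase reporter T. cruzi · Doses – single 50 nL compound addition per well in DMSO · Reagent – 5000 T. cruzi trypomastigotes/well · Medium – Low-serum DMEM with 2% FBS · Timing – ≥90 h infection period, 3 h prior cell attachment · Evaluation – parasite load inhibition, % · Technique – GalScreen luminescence, 60 min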
CSC inhib = cancer stem cell viability inhibitors, primary screen, luminescence. hit rate 1.1% among 300,000. inhibition, % at 7.5 µM. AID 2717, 2010. cancer stem cell-like cells viability; in the data active = inhibition above about 75%; inconclusive = no clear call, values can overlap the other calls; tested in HMLE shEcad cells
Calb FLC = C. albicans growth inhibition with fluconazole, primary screen, CaCi-2 strain, Alamar Blue fluorescence; C. albicans CaCi-2 (fluconazole-resistant clinical isolate) + fluconazole, 48 h; growth inhibition, % (test concentration not listed); hit rate 0.57% among 300,000; AID 1979, 2009;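 active = growth inhibition above about 58% in most replicates, limit read from the data, passing the limit was not always enough; inconclusive = exactly half the replicates above a set limit; inactive = most replicates below a set limit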;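 note: all wells also contain fluconazole at 8 µg/ml as a sub-toxic cotreatment; 0% = median of DMSO wells and 100% = median of geldanamycin control wells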
Mdm2 MdmX conf = Mdm2-MdmX complex disruptors, retested hits, confirmation, luminescence, single concentration | shares compounds with Mdm2 MdmX PPI | Mdm2-MdmX binding, luminescent assay | inhibition, % at 8 µM | hit rate 55% among 10,000 | AID 489028, 2010; in the data active = inhibition above about 40%
FLuc counter = full-length luciferase signal inhibition, confirmation, counter-screen for Mdm2/MdmX interaction inhibitor project, cell-based, single concentration, SaOS-2; shares compounds with Mdm2 MdmX PPI; SaOS-2 full-length luciferase counterscreen, luminescence; inhibition, % at 8 µM; hit rate 77% among 6,200;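 active = mean inhibition at 8 µM reaching about 37%, which flags the compound as non-specific, limit read from the data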;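 note: p53-null SaOS-2 cells with luciferase driven by a doxycycline-inducible promoter; compound on cells about two nights before reading with doxycycline added after day one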
* hit, by the source's call.

How did CCOC(=O)c1c(-c2ccc(-c3ccccc3)cc2)csc1NC(=O)CNCCN(C)C do in these assays?
Mdm2 MdmX PPI: 83*; Beta cell apopt: 55; NALP3 yeast inh: 24; T cruzi inh: 47; CSC inhib: 99*; Calb FLC: 4; Mdm2 MdmX conf: 53*; FLuc counter: 61*

How did C=CCc1cccc(/C=N/NC(=O)CCC(=O)Nc2ccc(F)cc2)c1O do in these assays?
Mdm2 MdmX PPI: 71*; Beta cell apopt: 93*; NALP3 yeast inh: 15; T cruzi inh: 33; CSC inhib: 22; Calb FLC: 1; Mdm2 MdmX conf: 64*; FLuc counter: 17

How did COc1cccc2cc(-c3cc(=O)oc4cc(C)c(OCC(C)=O)cc34)oc12 do in these assays?
Mdm2 MdmX PPI: 55*; Beta cell apopt: 10; NALP3 yeast inh: 12; T cruzi inh: 10; CSC inhib: 13; Calb FLC: 15; Mdm2 MdmX conf: -14

How did O=C(C1=C[C@H](c2ccc3c(c2)OCO3)C[C@H](OCCCCO)O1)N1CCN(Cc2ccc3c(c2)OCO3)CC1 do in these assays?
Mdm2 MdmX PPI: 12; Beta cell apopt: -2; NALP3 yeast inh: 20; T cruzi inh: 29; CSC inhib: 2; Calb FLC: 0

What do the screens show for `O=C(N/N=C/c1ccc([N+](=O)[O-])o1)c1cc(-c2ccncc2)nc2ccccc12`?
Mdm2 MdmX PPI: 62*; Beta cell apopt: 29; NALP3 yeast inh: 7; T cruzi inh: 50; CSC inhib: 43; Calb FLC: 26; Mdm2 MdmX conf: 52*; FLuc counter: 44*

How did COc1ccc(S(=O)(=O)N2CC(O)CC2C(=O)OCc2nc3sc(C)c(C)c3c(=O)[nH]2)cc1 (centres undefined) do in these assays?
Mdm2 MdmX PPI: -40; Beta cell apopt: 0; NALP3 yeast inh: 8; T cruzi inh: -6; CSC inhib: 4; Calb FLC: 2

How did CCNc1nc(C)c(CN(C(C)=O)c2ccccc2)nc1C#N do in these assays?
Mdm2 MdmX PPI: -12; Beta cell apopt: -11; NALP3 yeast inh: 14; T cruzi inh: 2; CSC inhib: -10; Calb FLC: 2

Results for Cc1cccc(Nc2nc(N)c([N+](=O)[O-])c(NCc3ccccc3)n2)c1 ?
Mdm2 MdmX PPI: 52*; NALP3 yeast inh: 4; T cruzi inh: 10; CSC inhib: 61; Calb FLC: 3; Mdm2 MdmX conf: 33

How did CC(=O)Nc1ccc(C(=O)NNC(=O)c2ccc(Cl)cc2Cl)cc1 do in these assays?
Mdm2 MdmX PPI: -10; NALP3 yeast inh: 20; T cruzi inh: -9; CSC inhib: 4; Calb FLC: -4

Results for O=C(NCc1cc([N+](=O)[O-])ccc1O)c1cccnc1Sc1ccc(Cl)cc1 ?
Mdm2 MdmX PPI: -25; Beta cell apopt: 10; NALP3 yeast inh: -4; T cruzi inh: -29; CSC inhib: 10; Calb FLC: inconclusive

How did COc1ccc(-c2nc3ccc(N4CCCC4)cc3c(=O)[nH]2)cc1OC do in these assays?
Mdm2 MdmX PPI: 52*; Beta cell apopt: -3; NALP3 yeast inh: 11; T cruzi inh: 4; CSC inhib: 15; Calb FLC: -7; Mdm2 MdmX conf: 57*; FLuc counter: 56*

How did CCOC(=O)N1CCN(CC(O)COc2c(C)cccc2C)CC1 (centres undefined) do in these assays?
Mdm2 MdmX PPI: -19; Beta cell apopt: -3; NALP3 yeast inh: -2; T cruzi inh: -27; CSC inhib: -1; Calb FLC: 10

Results for CCCOc1ccc(C(=O)N/N=C/c2c[nH]c3ccc(Br)cc23)cc1 ?
Mdm2 MdmX PPI: 46; Beta cell apopt: -8; NALP3 yeast inh: 18; T cruzi inh: 25; CSC inhib: 51; Calb FLC: 10

How did COc1cc(/C=C2\SC(N)=NC2=O)ccc1O do in these assays?
Mdm2 MdmX PPI: 60*; NALP3 yeast inh: 11; T cruzi inh: -23; Calb FLC: 14; Mdm2 MdmX conf: 52*; FLuc counter: 57*

What do the screens show for `O=C(Nc1ccc2nc3n(c(=O)c2c1)CCCCC3)c1c(F)ccc([N+](=O)[O-])c1F`?
Mdm2 MdmX PPI: 96*; Beta cell apopt: 105*; NALP3 yeast inh: 29; T cruzi inh: 10; CSC inhib: 116*; Calb FLC: -7; Mdm2 MdmX conf: 100*; FLuc counter: 52*

Results for COc1ccc2nc(NC(=O)C3CCCN(S(=O)(=O)c4cccs4)C3)sc2c1 (centres undefined) ?
Mdm2 MdmX PPI: 36; Beta cell apopt: 12; NALP3 yeast inh: 18; T cruzi inh: 34; Calb FLC: 20

How did Oc1ccc(CN2CCc3ccccc3C2)c2cccnc12 do in these assays?
Mdm2 MdmX PPI: 51*; Beta cell apopt: 112*; NALP3 yeast inh: 43; T cruzi inh: 57*; CSC inhib: 60; Calb FLC: 5; Mdm2 MdmX conf: 78*; FLuc counter: 24

Results for CCCN(CCC)C(=O)Cn1c(=O)n(CCC(=O)NCCc2ccccc2)c(=O)c2ccccc21 ?
Mdm2 MdmX PPI: 26; NALP3 yeast inh: -2; T cruzi inh: -5; CSC inhib: -12; Calb FLC: 8

How did CN(C)CCCN1c2ccccc2Sc2ccc(Cl)cc21 do in these assays?
Mdm2 MdmX PPI: 68*; Beta cell apopt: -2; NALP3 yeast inh: 27; T cruzi inh: 22; CSC inhib: 18; Mdm2 MdmX conf: 13

How did COc1ccc(-c2nc(=S)c3ccc4ccccc4c3[nH]2)cc1 do in these assays?
T cruzi inh: 7; Calb FLC: 1

How did CCOC(=O)C1(Cc2ccccc2)CCN(Cc2cc(OC)c3c(c2)OCO3)CC1 do in these assays?
Mdm2 MdmX PPI: 19; Beta cell apopt: -4; NALP3 yeast inh: 12; T cruzi inh: 17; CSC inhib: 10; Calb FLC: 9

What do the screens show for `COc1ccc(-c2ccc(C(C)=O)cc2)cc1[C@H]1[C@H]2C=CC[C@@H](C)[C@@H]2C(=O)N1Cc1ccccc1`?
Mdm2 MdmX PPI: 58*; Beta cell apopt: 12; NALP3 yeast inh: 4; T cruzi inh: 60*; CSC inhib: 19; Calb FLC: 15; Mdm2 MdmX conf: 11

Results for CC1Cc2cc(-c3csc(NC(=O)Cc4ccccc4)n3)ccc2N1S(C)(=O)=O (centres undefined) ?
Mdm2 MdmX PPI: 37; Beta cell apopt: 9; NALP3 yeast inh: 21; T cruzi inh: 33; CSC inhib: 38; Calb FLC: -13
